This is an account of results in ChEMBL document CHEMBL1125493, “HIV-1 neutralization and tumor cell proliferation inhibition in vitro by simplified analogues of pyrido[4,3,2-mn]thiazolo[5,4-b]acridine marine alkaloids” (J Med Chem, 1992).

A word on the Inhibition: it is the percentage by which the read-out fell short of the control. High values mean a strong effect, low ones a weak effect.

Assay [1] has as its system MT4. Briefly: Cytotoxic effect in cultured MT-4 lymphocytes at a concentration of 2 ug/mL (0.0080 uM/mL). The class given is functional, Homo sapiens. An outline of the steps: (§1)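 MT-4 cells at 5 × 10^4 cells/well, 1 mL total, cultured with compound diluted in RPMI 1640 with 10% FBS, 10 mM HEPES, penicillin/streptomycin and 2 mM glutamine, at 37 °C under 5% CO2. Viability was scored by trypan blue exclusion on days 4 and 7, in triplicate, as % viable cells.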

Assay [2] in a line: Calu3 lung tumor cell proliferation inhibition by the compound in vitro at a concentration of 0.6 uM. The class given is functional, Homo sapiens. Put shortly:
(§2)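 Tumor cells grown in RPMI-1640 in 1% agar with 5% fetal bovine serum, exposed to the specified concentrations for 1 week. Viability was assessed against a control given distilled water in place of drug. 5-Fluorouracil served as the positive cytotoxic standard. Results are reported as concentration-dependent cell survival.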

The nature of assay [3]: Calu3 lung tumor cell proliferation inhibition by the compound in vitro at a concentration of 6.0 uM. The format is functional, Homo sapiens. Put shortly: as §2
Assay [4] in a line: Calu3 lung tumor cell proliferation inhibition by the compound in vitro at a concentration of 60 uM. The format is functional, Homo sapiens. An outline of the steps: as §2
Assay [5] has as its system COLO 320DM. Briefly: COLO 320DM colon tumor cell proliferation inhibition by the compound in vitro at a concentration of 0.6 uM. The class given is functional, Homo sapiens. An outline of the steps:
as §2

In assay [6] the test system is COLO 320DM. Description: COLO 320DM colon tumor cell proliferation inhibition by the compound in vitro at a concentration of 6.0 uM. The class given is functional, Homo sapiens. An outline of the steps:
as §2

Assay [7] concerns COLO 320DM. Briefly: COLO 320DM colon tumor cell proliferation inhibition by the compound in vitro at a concentration of 60 uM. The class given is functional, Homo sapiens. Put shortly:
as §2

In assay [8] the test system is Human immunodeficiency virus 1. Description: Inhibitory effect (100 uM) against HIV-1 in human peripheral blood monocyte cells(PBMC) (EC50 ->32.5 ug/mL). The class given is functional.
For assay [9], the system named is Human immunodeficiency virus 1. Briefly: Protection of MT-4 lymphocytes by the compound against HIV-1 infectivity in vitro at a concentration of 100 ug/mL (0.30 uM/mL). The format is functional. Put shortly: (§3)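 Virus (HIV-1 Molt IIIB, ~2 × 10^4 TCID50) preincubated with compound 1 h at 37 °C, 5% CO2. Then added to MT-4 cells (5 × 10^5 cells/well) and cultured at 37 °C. Trypan blue viability counts taken on days 4 and 7, triplicate at each concentration. Controls were infected and uninfected cells. Reported as % viable (surviving) MT-4 cells.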

Assay [10] concerns Human immunodeficiency virus 1. Description: Protection of MT-4 lymphocytes by the compound against HIV-1 infectivity in vitro at a concentration of 200 ug/mL (0.60 uM/mL). The class given is functional. Put shortly:
as §3

Assay [11] relates to Human immunodeficiency virus 1. Briefly: Protection of MT-4 lymphocytes by the compound against HIV-1 infectivity in vitro at a concentration of 400 ug/mL (1.20 uM/mL). The format is functional. Put shortly: as §3
Assay [12] deals with Human immunodeficiency virus 1. Briefly: Percent HIV-1 bound to H-9 cells at a concentration of 100(ug/mL). The class given is functional. Put shortly: (§4)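 HIV-1 Molt IIIB (50 μL) incubated overnight with compound at 100 μg/mL, then with uninfected H-9 cells 2 h at 37 °C. Washed; stained with HIV-positive human serum (1:100) then FITC anti-human IgG (1:10), 30 min at 4 °C each. Formaldehyde-fixed (0.5%) and analysed by flow cytometry for % virus bound and % binding inhibition.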

The test system of assay [13] is Human immunodeficiency virus 1. Description: Inactivation of HIV-MN strain in MT-4 lymphocytes in vitro at a concentration of 100 ug/mL (0.30 uM/mL). The format is functional. An outline of the steps: (§5)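 Compound (50 μL) was mixed with 50 μL of HIV-1 Molt IIIB or HIV-MN inoculum in RPMI 1640 for 1 h at room temperature. The mixture was added to 5 × 10^4 MT-4 cells and kept 7 days at 37 °C, 5% CO2. MTT (5.0 mg/mL) was added for 4 h, the reaction was stopped with 0.04 N HCl/2-propanol, and OD was read at 570 nm. % inactivation was calculated from OD relative to uninfected cells and untreated virus, mean of three.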

The subject of assay [14] is Human immunodeficiency virus 1. Description: Inactivation of HIV-MN strain in MT-4 lymphocytes in vitro at a concentration of 200 ug/mL (0.60 uM/mL). The class given is functional. An outline of the steps:
as §5

The test system of assay [15] is Human immunodeficiency virus 1. Briefly: Inactivation of HIV-MN strain in MT-4 lymphocytes in vitro at a concentration of 400 ug/mL (1.20 uM/mL). The class given is functional. An outline of the steps: as §5
Assay [16] concerns Human immunodeficiency virus 1. Description: Inactivation of HIV-MoltIIIB strain in MT-4 lymphocytes in vitro at a concentration of 100 ug/mL (0.30 uM/mL). The class given is functional. Put shortly:
as §5

For assay [17], the system named is Human immunodeficiency virus 1. Description: Inactivation of HIV-MoltIIIB strain in MT-4 lymphocytes in vitro at a concentration of 200 ug/mL (0.60 uM/mL). The format is functional. Put shortly:
as §5

The test system of assay [18] is Human immunodeficiency virus 1. Description: Percent inhibition of HIV-1 binding to H-9 cells at a concentration of 100(ug/mL). The class given is functional. Put shortly:
as §4

For assay [19], the system named is Human immunodeficiency virus 1. Briefly: Inhibitory effect against HIV-1 induced cytopathic effects(HIV-1 neutralization) in MT-4 lymphocytes at a concentration of 100 ug/mL (0.3000 uM/mL). The class given is functional. Put shortly: (§6)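 HIV-1 Molt IIIB (~2 × 10^4 TCID50 in 100 μL) preincubated 1 h at 37 °C with a single compound dose, then added to MT-4 cells (5 × 10^5 cells/well, 1 mL). Cultured at 37 °C, 5% CO2. Viable cells counted by trypan blue exclusion on days 4 and 7. Triplicates; % viable cells. Controls: infected cells (positive), uninfected cells (negative).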

For assay [20], the system named is MT4. Description: Cytotoxic effect in cultured MT-4 lymphocytes at a concentration of 10 ug/mL (0.0300 uM/mL). The format is functional, Homo sapiens. Put shortly:
as §1

In assay [21] the test system is MCF7. Briefly: […] breast tumor cell proliferation inhibition by the compound in vitro at a concentration of 0.6 uM. The format is functional, Homo sapiens. Put shortly:
(§7)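 Breast tumor cells treated with specified compound concentrations in RPMI-1640 in 1% agar with 5% FBS for 1 week. Viability compared with a control given distilled water in place of drug; 5-fluorouracil as standard cytotoxic drug. Reported as concentration-dependent cell survival.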

For assay [22], the system named is MCF7. Description: […] breast tumor cell proliferation inhibition by the compound in vitro at a concentration of 6.0 uM. The format is functional, Homo sapiens. An outline of the steps:
as §7

For assay [23], the system named is MCF7. Briefly: […] breast tumor cell proliferation inhibition by the compound in vitro at a concentration of 60 uM. The format is functional, Homo sapiens. Put shortly:
as §7

Assay [24] relates to MT4. Briefly: Protection of MT-4 lymphocytes by the compound against HIV-1 infectivity in vitro at a concentration of 25 ug/mL (0.075 uM/mL). The format is functional, Homo sapiens. Put shortly:
as §3

For assay [25], the system named is MT4. Briefly: Protection of MT-4 lymphocytes by the compound against HIV-1 infectivity in vitro at a concentration of 50 ug/mL (0.150 uM/mL). The format is functional, Homo sapiens. An outline of the steps:
as §3

In assay [26] the test system is MT4. Briefly: Cytotoxic effect in cultured MT-4 lymphocytes at a concentration of 100 ug/mL (0.3000 uM/mL). The class given is functional, Homo sapiens. Put shortly:
as §1

In assay [27] the test system is MT4. Description: Cytotoxic effect in cultured MT-4 lymphocytes at a concentration of 2 ug/mL (0.0060 uM/mL). The format is functional, Homo sapiens. An outline of the steps:
as §1

For assay [28], the system named is MT4. Briefly: Protection of MT-4 lymphocytes by the compound against HIV-1 infectivity in vitro at a concentration of 12.5 ug/mL (0.038 uM/mL). The class given is functional, Homo sapiens. Put shortly:
as §3

For assay [29], the system named is Human immunodeficiency virus 1. Description: Inactivation of HIV-MoltIIIB strain in MT-4 lymphocytes in vitro at a concentration of 400 ug/mL (1.2u M/mL). The class given is functional. An outline of the steps:
as §5

The test system of assay [30] is Human immunodeficiency virus 1. Briefly: Inhibitory effect against HIV-1 induced cytopathic effects(HIV-1 neutralization) in MT-4 lymphocytes at a concentration of 100 ug/mL (0.2000 uM/mL). The format is functional. Put shortly:
as §6
For orientation: Protection from cytopathic effect is a common read-out in antiviral testing.

In assay [31] the test system is MT4. Briefly: Cytotoxic effect in cultured MT-4 lymphocytes at a concentration of 10 ug/mL (0.0200 uM/mL). The format is functional, Homo sapiens. Put shortly: as §1
In assay [32] the test system is MT4. Briefly: Cytotoxic effect in cultured MT-4 lymphocytes at a concentration of 100 ug/mL (0.2000 uM/mL). The class given is functional, Homo sapiens. Put shortly:
as §1

The test system of assay [33] is MT4. Briefly: Cytotoxic effect in cultured MT-4 lymphocytes at a concentration of 2 ug/mL (0.0040 uM/mL). The class given is functional, Homo sapiens. An outline of the steps:
as §1

In the assay on MT4 [1], `Cc1nc2cc3nc4ccccc4cc3cc2s1.Cl` registered a Viability of 85%.

For `O=C([O-])CSc1ccc2c(c1)c(=O)c1ccccc1n2C1CC1.[Na+]`, the Viability was found to be 104% in assay [2]; 73% in assay [3]; 44% in assay [4]; 107% with COLO 320DM [5]; 108% with COLO 320DM [6]; 87% in the assay with COLO 320DM [7]. Besides, the Viability is 83.7% in assay [19]; 96% with MT4 [20]; 91% with MCF7 [21]; 86% with MCF7 [22]; 44% in the assay on MCF7 [23]; 100% with MT4 [26]. The Viability in the assay with MT4 [27] is listed as 96.6%. Also, the Inhibition in [8] was determined as 29%; in assay [18], 13.8%. The Survival in assay [9] is reported as 83.7%; in assay [10], 81.3%; in assay [11], 86%; in the assay with MT4 [24], 85.5%; in the assay on MT4 [25], 89.2%; with MT4 [28], 77.3%. Moreover, the Bound in [12] is given as 28.7%. Also, the Inactivation in assay [13] is 11.3%; in assay [14] it was 10%; in [15], 11.6%; in assay [16], 3.9%; in [17], 23.5%; in assay [29], 23.3%.

`CCN(CC)CCCC(C)Nc1c2ccc(Cl)cc2nc2ccc(OC)cc12.Cl.Cl` (stereo not drawn) [QUINACRINE DIHYDROCHLORIDE]: the Viability stood at 0% in assay [30], 88.2% in the assay on MT4 [31], 82.1% in the assay on MT4 [32] and 93.6% in the assay on MT4 [33].
